Test results: ChEMBL document CHEMBL1157475, “Selective influence on contextual memory: physiochemical properties associated with selectivity of benzodiazepine ligands at GABAA receptors containing the alpha5 subunit” (J Med Chem, 2008)
Active and inactive are the calls of the source. The calls are words filed in the database; no cut-off is given here.

Experiments:
[1] = target: T1, GABA-A receptor; alpha-1/beta-3/gamma-2 (Homo sapiens, UniProt P14867+P18507+P28472); test: Activity at GABAA alpha-1-beta-3-gamma-2 receptor expressed in Xenopus oocytes assessed as inhibition of GABA-induced current by voltage clamp assay; format: cell-based, Oocyte
T1 sequence (P14867 whole entry): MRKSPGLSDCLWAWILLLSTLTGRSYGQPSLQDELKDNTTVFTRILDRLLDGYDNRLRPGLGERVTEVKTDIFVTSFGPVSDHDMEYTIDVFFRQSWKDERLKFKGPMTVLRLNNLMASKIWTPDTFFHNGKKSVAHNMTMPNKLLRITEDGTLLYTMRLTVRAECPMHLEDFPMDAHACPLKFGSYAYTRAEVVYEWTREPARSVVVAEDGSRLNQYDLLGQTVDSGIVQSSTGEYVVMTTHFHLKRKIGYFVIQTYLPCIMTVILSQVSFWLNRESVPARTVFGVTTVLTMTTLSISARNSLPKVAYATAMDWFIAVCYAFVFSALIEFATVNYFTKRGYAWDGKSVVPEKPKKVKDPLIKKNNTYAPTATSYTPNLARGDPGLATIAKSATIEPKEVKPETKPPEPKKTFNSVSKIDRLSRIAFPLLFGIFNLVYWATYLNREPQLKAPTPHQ
T1 sequence (P18507 whole entry): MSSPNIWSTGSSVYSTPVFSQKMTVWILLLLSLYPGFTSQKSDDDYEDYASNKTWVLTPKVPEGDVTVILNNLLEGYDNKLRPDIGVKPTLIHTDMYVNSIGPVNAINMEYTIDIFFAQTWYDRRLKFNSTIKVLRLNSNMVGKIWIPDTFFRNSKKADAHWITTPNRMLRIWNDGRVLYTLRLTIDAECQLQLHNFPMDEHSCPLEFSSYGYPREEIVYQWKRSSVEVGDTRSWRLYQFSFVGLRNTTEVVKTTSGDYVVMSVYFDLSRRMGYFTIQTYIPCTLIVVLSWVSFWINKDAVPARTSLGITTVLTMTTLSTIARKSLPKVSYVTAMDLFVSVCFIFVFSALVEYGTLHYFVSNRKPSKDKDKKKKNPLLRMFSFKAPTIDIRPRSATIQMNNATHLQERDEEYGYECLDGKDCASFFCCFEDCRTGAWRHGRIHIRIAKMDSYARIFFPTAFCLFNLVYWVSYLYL
T1 sequence (P28472 whole entry): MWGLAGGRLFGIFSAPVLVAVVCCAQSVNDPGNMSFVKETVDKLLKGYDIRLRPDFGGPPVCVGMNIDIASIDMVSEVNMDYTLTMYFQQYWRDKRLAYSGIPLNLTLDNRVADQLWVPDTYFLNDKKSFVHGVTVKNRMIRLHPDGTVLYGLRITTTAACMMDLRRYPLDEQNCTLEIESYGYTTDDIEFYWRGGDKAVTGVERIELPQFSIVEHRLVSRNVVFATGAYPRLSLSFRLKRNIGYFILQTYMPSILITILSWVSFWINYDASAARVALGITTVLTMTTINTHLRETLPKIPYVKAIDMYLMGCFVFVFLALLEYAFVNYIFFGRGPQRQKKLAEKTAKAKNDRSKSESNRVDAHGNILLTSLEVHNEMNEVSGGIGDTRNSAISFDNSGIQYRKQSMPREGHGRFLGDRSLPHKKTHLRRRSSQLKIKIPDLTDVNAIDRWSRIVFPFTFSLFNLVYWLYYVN
How it was run: (§1)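 cRNA for alpha and beta3 subunits (0.0065 ng/nL) plus gamma2 (0.032 ng/nL) injected into Xenopus oocytes, 50 nL each, recorded after ≥36 h. Two-electrode voltage clamp at -60 mV, room temperature, in Xenopus Ringer's pH 7.4. Drug (final 0.1% DMSO) preapplied 30 s, then coapplied with GABA at about EC20 until peak. Current normalized to response without drug.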

[2] = target: T2, GABA-A receptor; alpha-6/beta-3/gamma-2 (Homo sapiens, UniProt P18507+P28472+Q16445); test: Activity at alpha-6-beta-3-gamma-2 GABAA receptor expressed in Xenopus oocytes assessed as inhibition in GABA-induced current by voltage clamp assay; format: cell-based, Oocyte; how it was run: as §1
T2 sequence (Q16445 whole entry, one chain of several): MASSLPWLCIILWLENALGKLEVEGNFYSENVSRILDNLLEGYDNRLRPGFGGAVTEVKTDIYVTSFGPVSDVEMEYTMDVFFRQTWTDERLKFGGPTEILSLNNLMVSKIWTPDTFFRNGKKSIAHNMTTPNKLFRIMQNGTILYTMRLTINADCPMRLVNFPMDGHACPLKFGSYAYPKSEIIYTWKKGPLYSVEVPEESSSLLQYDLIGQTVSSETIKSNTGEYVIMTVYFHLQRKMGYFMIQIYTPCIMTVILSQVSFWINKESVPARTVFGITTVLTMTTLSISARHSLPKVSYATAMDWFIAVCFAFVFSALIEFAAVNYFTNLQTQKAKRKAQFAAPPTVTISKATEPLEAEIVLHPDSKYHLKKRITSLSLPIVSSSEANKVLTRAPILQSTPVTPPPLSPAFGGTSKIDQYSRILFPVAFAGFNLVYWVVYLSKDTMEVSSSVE

[3] = target: T3, GABA A receptor alpha-4/beta-3/gamma-2 (Homo sapiens, UniProt P18507+P28472+P48169); test: Activity at alpha-4-beta-3-gamma-2 GABAA receptor expressed in Xenopus oocytes assessed as inhibition in GABA-induced current by voltage clamp assay; format: cell-based, Oocyte; how it was run: as §1
T3 sequence (P48169 whole entry, one chain of several): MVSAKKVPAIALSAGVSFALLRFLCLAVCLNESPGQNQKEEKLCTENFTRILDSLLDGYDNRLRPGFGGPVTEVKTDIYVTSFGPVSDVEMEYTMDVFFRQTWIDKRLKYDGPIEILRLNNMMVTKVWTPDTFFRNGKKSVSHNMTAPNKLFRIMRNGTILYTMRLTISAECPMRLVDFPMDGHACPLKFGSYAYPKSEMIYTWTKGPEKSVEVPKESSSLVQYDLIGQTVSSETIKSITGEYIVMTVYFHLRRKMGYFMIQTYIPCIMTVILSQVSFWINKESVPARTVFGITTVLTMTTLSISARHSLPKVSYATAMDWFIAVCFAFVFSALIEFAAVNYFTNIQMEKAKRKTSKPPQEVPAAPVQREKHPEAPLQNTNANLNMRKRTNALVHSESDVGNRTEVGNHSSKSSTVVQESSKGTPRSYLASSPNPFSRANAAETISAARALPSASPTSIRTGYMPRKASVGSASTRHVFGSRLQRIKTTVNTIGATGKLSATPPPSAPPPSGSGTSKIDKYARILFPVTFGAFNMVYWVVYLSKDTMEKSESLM

[4] = target: T4, GABA-A receptor; alpha-5/beta-3/gamma-2 (Homo sapiens, UniProt P18507+P28472+P31644); test: Activity at alpha-5-beta-3-gamma-2 GABAA receptor expressed in Xenopus oocytes assessed as inhibition in GABA-induced current by voltage clamp assay; format: cell-based, Oocyte
T4 sequence (P18507 whole entry): T1 sequence (P18507 whole entry)
T4 sequence (P28472 whole entry): T1 sequence (P28472 whole entry)
T4 sequence (P31644 whole entry): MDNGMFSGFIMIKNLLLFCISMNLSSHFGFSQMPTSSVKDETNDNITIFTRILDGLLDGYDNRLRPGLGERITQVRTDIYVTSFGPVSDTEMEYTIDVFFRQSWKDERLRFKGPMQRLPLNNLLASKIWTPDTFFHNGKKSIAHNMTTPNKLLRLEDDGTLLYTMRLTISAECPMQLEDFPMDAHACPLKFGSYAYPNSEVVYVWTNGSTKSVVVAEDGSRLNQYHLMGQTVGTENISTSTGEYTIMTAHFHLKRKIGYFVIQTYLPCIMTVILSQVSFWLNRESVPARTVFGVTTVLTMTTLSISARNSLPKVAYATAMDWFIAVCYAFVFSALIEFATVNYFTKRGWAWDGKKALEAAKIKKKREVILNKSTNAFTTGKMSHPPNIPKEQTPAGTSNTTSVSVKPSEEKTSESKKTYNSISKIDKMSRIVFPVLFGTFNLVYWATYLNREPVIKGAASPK
How it was run: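 cRNA-injected Xenopus oocytes (α5, β3 transcripts 0.0065 ng/nL, γ2 0.032 ng/nL; 50 nL), defolliculated after ≥36 h; two-electrode voltage clamp at −60 mV, room temperature, in Xenopus Ringer's pH 7.4. Ligand (1 µM; 0.1% DMSO final) preapplied 30 s, then coapplied with GABA at EC20 until peak; current change versus GABA alone.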

[5] = target: T5, GABA-A receptor; alpha-2/beta-3/gamma-2 (Homo sapiens, UniProt P18507+P28472+P47869); test: Activity at alpha-2-beta-3-gamma-2 GABAA receptor expressed in Xenopus oocytes assessed as inhibition in GABA-induced current by voltage clamp assay; format: cell-based, Oocyte; how it was run: as §1
T5 sequence (P18507 whole entry): T1 sequence (P18507 whole entry)
T5 sequence (P28472 whole entry): T1 sequence (P28472 whole entry)
T5 sequence (P47869 whole entry): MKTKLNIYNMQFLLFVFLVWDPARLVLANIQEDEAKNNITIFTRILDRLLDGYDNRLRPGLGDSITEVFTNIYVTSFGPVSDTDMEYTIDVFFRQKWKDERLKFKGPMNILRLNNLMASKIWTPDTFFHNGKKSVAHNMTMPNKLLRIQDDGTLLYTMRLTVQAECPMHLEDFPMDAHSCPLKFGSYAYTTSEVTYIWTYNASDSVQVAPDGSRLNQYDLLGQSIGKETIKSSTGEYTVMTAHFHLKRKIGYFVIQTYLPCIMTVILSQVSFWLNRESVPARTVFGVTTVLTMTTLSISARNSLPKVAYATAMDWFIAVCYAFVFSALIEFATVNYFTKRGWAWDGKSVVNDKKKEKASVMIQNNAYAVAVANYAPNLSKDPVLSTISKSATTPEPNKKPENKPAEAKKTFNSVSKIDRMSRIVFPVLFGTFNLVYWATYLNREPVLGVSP

Mus musculus [6] = test: Impairment of contextual memory in C57BL/6J mouse at 30 mg/kg, ip; format: functional, organism-based; design: dose 30 mg/kg
How it was run: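 Male C57Bl/6 mice aged 7–12 weeks, given an ip injection in 0.9% saline containing 2.5% encapsin, 20 min before training. Training was 4 min in the chamber, then three 33 s tones (85 dB, 2.9 kHz), each ending in a 0.75 mA shock for 3 s, 1 min apart. Twenty-four hours later, freezing was scored during a 4 min context test without shock.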

Mus musculus [7] = test: Effect on spontaneous locomotor activity in C57BL/6J mouse at 30 mg/kg, ip by automated assessment; format: functional; conditions: route intraperitoneal
How it was run: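 Male C57Bl/6 mice given 30 mg/kg ip, compared with vehicle-injected mice. Spontaneous locomotor activity was recorded automatically over a 40 min observation period after injection.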

[8] = target: T6, Gamma-aminobutyric acid receptor subunit alpha-3 (Homo sapiens, UniProt P18507+P28472+P34903); test: Binding affinity to GABAA alpha-3-beta-3-gamma-2 receptor
T6 sequence (P34903 whole entry): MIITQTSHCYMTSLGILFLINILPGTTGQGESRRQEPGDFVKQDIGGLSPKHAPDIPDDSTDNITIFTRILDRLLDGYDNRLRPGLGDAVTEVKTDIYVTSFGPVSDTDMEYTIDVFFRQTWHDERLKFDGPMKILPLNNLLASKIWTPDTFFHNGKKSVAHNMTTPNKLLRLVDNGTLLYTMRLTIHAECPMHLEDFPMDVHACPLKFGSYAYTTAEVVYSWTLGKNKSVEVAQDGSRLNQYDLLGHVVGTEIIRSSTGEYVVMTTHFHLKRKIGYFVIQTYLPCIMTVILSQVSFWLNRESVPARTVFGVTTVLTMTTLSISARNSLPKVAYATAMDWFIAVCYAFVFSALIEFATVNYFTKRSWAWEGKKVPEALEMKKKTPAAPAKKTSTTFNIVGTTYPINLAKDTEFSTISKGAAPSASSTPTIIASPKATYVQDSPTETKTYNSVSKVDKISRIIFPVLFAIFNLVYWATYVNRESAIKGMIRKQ

[9] = target: T2, GABA-A receptor; alpha-6/beta-3/gamma-2; test: Binding affinity to GABAA alpha-6-beta-3-gamma-2 receptor; format: protein-complex assay
[10] = target: T1, GABA-A receptor; alpha-1/beta-3/gamma-2; test: Binding affinity to GABAA alpha-1-beta-3-gamma-2 receptor; format: protein-complex assay
[11] = target: T3, GABA A receptor alpha-4/beta-3/gamma-2; test: Binding affinity to GABAA alpha-4-beta-3-gamma-2 receptor; format: protein-complex assay
[12] = target: T5, GABA-A receptor; alpha-2/beta-3/gamma-2; test: Binding affinity to GABAA alpha-2-beta-3-gamma-2 receptor
[13] = target: T4, GABA-A receptor; alpha-5/beta-3/gamma-2; test: Binding affinity to GABAA alpha-5-beta-3-gamma-2 receptor; format: protein-complex assay

C#Cc1ccc2c(c1)C(=O)N(C)Cc1c(C(=O)OC(C)(C)C)ncn1-2
EC50 [1]: 74400 nM
EC50 [2]: 51700 nM
EC50 [3]: 324000 nM
EC50 [4]: 9800 nM
EC50 [5]: 95500 nM

C#Cc1ccc2c(c1)C(c1ccccc1)=N[C@H](C)c1c(C(=O)OCC)ncn1-2
Activity (Mus musculus [6]): Active
Activity (Mus musculus [7]): 1026

CN1CC2C(C(=O)OC(C)(C)C)=NCN2c2ccc(C#C[Si](C)(C)C)cc2C1=O (stereo not drawn)
Ki [8]: 255 nM
Ki [9]: 58.6 nM
Ki [10]: 197 nM
Ki [11]: 2.61 nM
Ki [12]: 143 nM
Ki [13]: 2.61 nM
